In data set [1] the test system is Mus musculus. In words: The compound was tested in vivo for photosensitizing efficacy in DBA/2 Mice transplanted with SMT/F tumors and the activity is expressed as % response (16-20 days) 3 hours post injection at 5.0 mg/kg concentration. In kind it is functional. Put shortly:
(§1)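 Female DBA/2 HA-DD mice, 5-7 weeks old. A 1 mm SMT-F tumor piece from a donor was trocar-implanted subcutaneously in the axilla. At about 5 mm tumor diameter, sensitizer in 1% Tween 80/water was given iv; dose was based on extinction coefficient. At 3 or 24 h after injection, restrained mice had the tumor lit with 135 J/cm2 laser light at the in vivo long-wavelength maximum. Tumor response was followed to day 30; six mice/group.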

In data set [2] the test system is Mus musculus. In words: The compound was tested in vivo for photosensitizing efficacy in DBA/2 Mice transplanted with SMT/F tumors and the activity is expressed as % response (11-15 days) 3 hours post injection at 2.5 mg/kg concentration. The class given is functional. The gist of the method:
as §1

In data set [3] the test system is Mus musculus. In words: The compound was tested in vivo for photosensitizing efficacy in DBA/2 Mice transplanted with SMT/F tumors and the activity is expressed as % response (16-20 days) 3 hours post injection at 1 mg/kg concentration; No response. The class given is functional, organism-based. Also noted: dose 1 mg/kg. The gist of the method:
as §1

Data set [4] deals with Mus musculus. Kind of data set: The compound was tested in vivo for photosensitizing efficacy in DBA/2 Mice transplanted with SMT/F tumors and the activity is expressed as % response (26-30 days) 3 hours post injection at 5.0 mg/kg concentration; No response. Also noted: dose 5 mg/kg. The class given is functional, organism-based. The gist of the method:
as §1

Data set [5] relates to Mus musculus. Kind of data set: The compound was tested in vivo for photosensitizing efficacy in DBA/2 Mice transplanted with SMT/F tumors and the activity is expressed as % response (1-5 days) 3 hours post injection at 2.5 mg/kg concentration. In kind it is functional. Put shortly:
as §1

Data set [6] relates to Mus musculus. Kind of data set: The compound was tested in vivo for photosensitizing efficacy in DBA/2 Mice transplanted with SMT/F tumors and the activity is expressed as % response (16-20 days) 3 hours post injection at 2.5 mg/kg concentration. In kind it is functional. The gist of the method:
as §1

Data set [7] concerns the target T1, Albumin (Homo sapiens, UniProt P02768). Kind of data set: Binding affinity against Human serum albumin(Site I). Put shortly:
(§2)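 Fluorometric titration: HSA and sensitizer fixed at 1 × 10^-6 mol/L. Site probe varied 4 × 10^-7 to 2 × 10^-6 mol/L: DNSA for site I, read at 472 nm; DP for site II, read at 476 nm; excitation 340 nm. Incubated 4 °C, pH 7.0, 4 h, dark. Bound probe taken from standard curves of free probe (water) and HSA-bound probe (2.5 × 10^-5 mol/L HSA).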

Data set [8] has as its system Mus musculus. Kind of data set: The compound was tested in vivo for photosensitizing efficacy in DBA/2 Mice transplanted with SMT/F tumors and the activity is expressed as % response (6-10 days) 3 hours post injection at 5.0 mg/kg concentration. The class given is functional. The gist of the method:
as §1

The test system of data set [9] is Mus musculus. Kind of data set: The compound was tested in vivo for photosensitizing efficacy in DBA/2 Mice transplanted with SMT/F tumors and the activity is expressed as % response (21-25 days) 3 hours post injection at 5.0 mg/kg concentration; No response. The class given is functional, organism-based. Further details: dose 5 mg/kg. The gist of the method: as §1

In data set [10] the test system is Mus musculus. Kind of data set: The compound was tested in vivo for photosensitizing efficacy in DBA/2 Mice transplanted with SMT/F tumors and the activity is expressed as % response (21-25 days) 3 hours post injection at 2.5 mg/kg concentration. In kind it is functional. Put shortly:
as §1

The subject of data set [11] is Mus musculus. In words: The compound was tested in vivo for photosensitizing efficacy in DBA/2 Mice transplanted with SMT/F tumors and the activity is expressed as % response (11-15 days) 3 hours post injection at 5.0 mg/kg concentration. In kind it is functional. Put shortly:
as §1

The test system of data set [12] is Mus musculus. Kind of data set: The compound was tested in vivo for photosensitizing efficacy in DBA/2 Mice transplanted with SMT/F tumors and the activity is expressed as % response (1-5 days) 3 hours post injection at 5.0 mg/kg concentration. In kind it is functional. Put shortly: as §1
In data set [13] the test system is Mus musculus. Kind of data set: The compound was tested in vivo for photosensitizing efficacy in DBA/2 Mice transplanted with SMT/F tumors and the activity is expressed as % response (26-30 days) 3 hours post injection at 1 mg/kg concentration; No response. The class given is functional, organism-based. Also noted: dose 1 mg/kg. The gist of the method:
as §1

Data set [14] has as its system Mus musculus. In words: The compound was tested in vivo for photosensitizing efficacy in DBA/2 Mice transplanted with SMT/F tumors and the activity is expressed as % response (26-30 days) 3 hours post injection at 2.5 mg/kg concentration. In kind it is functional. The gist of the method: as §1
Data set [15] has as its system Mus musculus. Kind of data set: The compound was tested in vivo for photosensitizing efficacy in DBA/2 Mice transplanted with SMT/F tumors and the activity is expressed as % response (1-5 days) 3 hours post injection at 2 1 mg/kg concentration; No response. In kind it is functional, organism-based. Further details: dose 1 mg/kg. Conditions: at 1 mg/kg. Put shortly: as §1

In data set [16] the test system is Mus musculus. In words: The compound was tested in vivo for photosensitizing efficacy in DBA/2 Mice transplanted with SMT/F tumors and the activity is expressed as % response (6-10 days) 3 hours post injection at 2.5 mg/kg concentration. In kind it is functional. Put shortly:
as §1

Data set [17] deals with T1, Albumin. In words: Binding affinity against Human serum albumin(Site II). Put shortly:
as §2

In data set [18] the test system is Mus musculus. Kind of data set: The compound was tested in vivo for photosensitizing efficacy in DBA/2 Mice transplanted with SMT/F tumors and the activity is expressed as % response (11-15 days) 3 hours post injection at 1 mg/kg concentration; No response. Further details: dose 1 mg/kg. The class given is functional, organism-based. The gist of the method:
as §1

In data set [19] the test system is Mus musculus. In words: The compound was tested in vivo for photosensitizing efficacy in DBA/2 Mice transplanted with SMT/F tumors and the activity is expressed as % response (6-10 days) 3 hours post injection at 1 mg/kg concentration; No response. In kind it is functional, organism-based. Further details: dose 1 mg/kg. The gist of the method: as §1
In data set [20] the test system is Mus musculus. Kind of data set: The compound was tested in vivo for photosensitizing efficacy in DBA/2 Mice transplanted with SMT/F tumors and the activity is expressed as % response (21-25 days) 3 hours post injection at 1 mg/kg concentration; No response. In kind it is functional, organism-based. Further details: dose 1 mg/kg. The gist of the method:
as §1

Structures are written as SMILES. The source made the active and inactive calls. The calls are words filed in the database; no cut-off is given here.

T1 sequence (P02768 whole entry): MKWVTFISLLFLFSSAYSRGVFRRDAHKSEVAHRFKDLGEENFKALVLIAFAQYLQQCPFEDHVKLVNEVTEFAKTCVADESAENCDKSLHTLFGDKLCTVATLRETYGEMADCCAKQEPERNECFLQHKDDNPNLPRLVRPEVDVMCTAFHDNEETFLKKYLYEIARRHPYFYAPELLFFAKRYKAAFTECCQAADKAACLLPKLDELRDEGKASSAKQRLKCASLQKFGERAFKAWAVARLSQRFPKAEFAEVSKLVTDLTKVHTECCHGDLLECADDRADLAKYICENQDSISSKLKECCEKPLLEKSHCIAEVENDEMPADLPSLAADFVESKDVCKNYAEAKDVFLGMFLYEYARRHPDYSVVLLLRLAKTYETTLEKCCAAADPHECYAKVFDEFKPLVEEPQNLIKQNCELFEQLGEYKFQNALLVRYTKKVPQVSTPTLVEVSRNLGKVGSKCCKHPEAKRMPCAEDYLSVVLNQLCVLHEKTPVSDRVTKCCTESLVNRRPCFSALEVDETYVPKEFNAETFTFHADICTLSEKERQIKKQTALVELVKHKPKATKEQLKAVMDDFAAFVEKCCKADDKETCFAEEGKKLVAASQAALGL

For `CCc1c(C)c2[nH]c1cc1[nH]c(cc3nc4c(c5nc(c2C=O)[C@@H](C)[C@@H]5CCC(=O)OC)CCC4=C3C)C(=O)C1(C)CC` (stereo not given in full), the Response with Mus musculus [1] came out at 0%; with Mus musculus [2] it was 80%; in the data set with Mus musculus [5] it was 100%; in the data set with Mus musculus [6], 60%; in the data set with Mus musculus [8] it was 60%; in the data set on Mus musculus [10], 60%. Further, the Response with Mus musculus [11] was determined as 60%; in the data set with Mus musculus [12], 100%; in the data set on Mus musculus [14], 20%; in the data set on Mus musculus [16] it was 100%. Besides, the Response result in the data set on Mus musculus [3], with Mus musculus [4], with Mus musculus [9], in the data set with Mus musculus [13], with Mus musculus [15] and in the data set with Mus musculus [18] was “inactive” in each case. For the same compound, the Response result in the data set with Mus musculus [19] and with Mus musculus [20] was “inactive” in each case. In addition, the Binding constant at Albumin [7] and on Albumin [17] was 500000 l M-1 throughout.

The values are drawn from ChEMBL document CHEMBL1130127, “Synthesis, photophysical properties, in vivo photosensitizing efficacy, and human serum albumin binding properties of some novel bacteriochlorins” (J Med Chem, 1997).
